# Laboratory results as given in ChEMBL document CHEMBL4373630, “Rapid kill assessment of an N-arylated NH125 analogue against drug-resistant microorganisms” (Medchemcomm, 2019).
# Activity calls are given as the source filed them. No cut-off for these calls is given here.
# Columns and labels:
# Staphylococcus aureus [1] = assay: Bactericidal activity against methicillin-resistant Staphylococcus aureus ATCC BAA 1707 at 50 uM after 5 to 10 mins by time-kill kinetic assay relative to control; format: functional
# How it was run: (§1)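 Overnight culture diluted 1:1000 into LB containing compound at the set concentration or DMSO vehicle alone, then shaken at 250 rpm at 37 °C. At 1, 3, 5 and 10 min, aliquots were serially diluted and plated on LB 1.5% agar and incubated overnight at 37 °C. CFU/mL were taken from plates with 30–300 colonies and compared with vehicle control. Three replicates came from separate colonies.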
# Staphylococcus aureus [2] = assay: (§2) Antibacterial activity against methicillin-resistant Staphylococcus aureus ATCC BAA 1707 assessed as as reduction in bacterial load by measuring reduction in colony forming units at 50 uM treated with 18 days old solution of test compound for 10 mins followed by subculturing and further incubated for over night by time-kill kinetic assay; format: functional
# How it was run: (§3)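 Compound was prepared at 50 μM in LB and stored on the shelf for 18 days or 111 days. Exponentially growing MRSA 1707 (overnight culture diluted 1:1000 in LB) was exposed to the stored solution for 10 min at 37 °C with 250 rpm shaking. Aliquots were serially diluted, plated on LB agar and incubated overnight at 37 °C. CFU/mL were compared with vehicle control.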
# Staphylococcus aureus [3] = assay: Antibacterial activity against methicillin-resistant Staphylococcus aureus ATCC BAA 1707 at 50 uM treated with 111 days old solution of test compound for 10 mins relative to control; format: functional; how it was run: as §3
# Staphylococcus aureus [4] = assay: Bactericidal activity against methicillin-resistant Staphylococcus aureus ATCC BAA 1707 at 5 uM after 10 mins by time-kill kinetic assay relative to control; format: functional; how it was run: as §1
# Staphylococcus aureus [5] = assay: Bactericidal activity against methicillin-resistant Staphylococcus aureus ATCC BAA 1707 at 20 uM after 5 mins by time-kill kinetic assay relative to control; format: functional; how it was run: as §1
# Acinetobacter baumannii [6] = assay: Bactericidal activity against multidrug-resistant Acinetobacter baumannii ATCC 1794 at 50 uM after 5 mins by time-kill kinetic assay relative to control; format: functional; how it was run: as §1
# Acinetobacter baumannii [7] = assay: Bactericidal activity against multidrug-resistant Acinetobacter baumannii ATCC 1794 at 50 uM after 10 mins by time-kill kinetic assay relative to control; format: functional; how it was run: as §1
# Staphylococcus aureus [8] = assay: (§4) Bactericidal activity against methicillin-resistant Staphylococcus aureus ATCC BAA 1707 assessed as as reduction in bacterial load by measuring reduction in colony forming units at 50 uM preincubated for 5 to 10 min followed by subculturing and further incubated for over night by time-kill kinetic assay; format: functional; how it was run: as §1
# Enterococcus faecium [9] = assay: Bactericidal activity vancomycin-resistant Enterococcus faecium ATCC 700221 assessed as as reduction in bacterial load by measuring reduction in colony forming units at 50 uM preincubated for 5 to 10 min followed by subculturing and further incubated for over night by time-kill kinetic assay; format: functional; how it was run: as §1
# Staphylococcus aureus [10] = assay: Antibacterial activity against methicillin-resistant Staphylococcus aureus ATCC BAA 1707 at 50 uM treated with 18 days old solution of test compound for 10 mins relative to control; format: functional; how it was run: as §3
# Staphylococcus aureus [11] = assay: Bactericidal activity against methicillin-resistant Staphylococcus aureus ATCC BAA 1707 at 50 uM after 3 mins by time-kill kinetic assay relative to control; format: functional; how it was run: as §1
# Staphylococcus aureus [12] = assay: Bactericidal activity against methicillin-resistant Staphylococcus aureus ATCC BAA 1707 assessed as as reduction in bacterial load by measuring reduction in colony forming units at 5 uM preincubated for 10 min followed by subculturing and further incubated for over night by time-kill kinetic assay; format: functional; how it was run: as §1
# Staphylococcus aureus [13] = assay: Antibacterial activity against methicillin-resistant Staphylococcus aureus ATCC BAA 1707 after 16 to 18 hrs by CLSI protocol based broth microdilution assay; format: functional
# Enterococcus faecium [14] = assay: Antibacterial activity against vancomycin-resistant Enterococcus faecium ATCC 700221 after 16 to 18 hrs by CLSI protocol based broth microdilution assay; format: functional
# Staphylococcus aureus [15] = assay: Bactericidal activity against methicillin-resistant Staphylococcus aureus ATCC BAA 1707 at 20 uM after 10 mins by time-kill kinetic assay relative to control; format: functional; how it was run: as §1
# Staphylococcus aureus [16] = assay: Bactericidal activity against methicillin-resistant Staphylococcus aureus ATCC BAA 1707 assessed as as reduction in bacterial load by measuring reduction in colony forming units at 20 uM preincubated for 5 min followed by subculturing and further incubated for over night by time-kill kinetic assay; format: functional; how it was run: as §1
# Acinetobacter baumannii [17] = assay: Antibacterial activity against multidrug-resistant Acinetobacter baumannii ATCC 1794 after 16 to 18 hrs by CLSI protocol based broth microdilution assay; format: functional
# Staphylococcus aureus [18] = assay: Bactericidal activity against methicillin-resistant Staphylococcus aureus ATCC BAA 1707 at 50 uM after 1 min by time-kill kinetic assay relative to control; format: functional; how it was run: as §1
# [19] = test system: Staphylococcus epidermidis; assay: as §4, with “epidermidis” for “aureus”, “35984” for “BAA 1707”; format: functional; how it was run: as §1
# Klebsiella pneumoniae = assay: Antibacterial activity against Klebsiella pneumoniae ATCC 13883 after 16 to 18 hrs by CLSI protocol based broth microdilution assay; format: functional
# HEK293 = assay: Cytotoxicity against human HEK293 cells assessed as reduction in viability at 25 uM after 48 hrs by MTT assay relative to control; format: cell-based; conditions: hek293, 48 h
# How it was run: (§5)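 HEK 293 cells, 10^4 per well, in DMEM with 10% FBS and penicillin/streptomycin, were left overnight at 37 °C under 5% CO2. MTT was added for 3 h and dissolved in DMSO, then OD570 was read. Six replicates per treatment; percent kill = (1 – test OD570/untreated OD570) × 100%; CC50 taken as the half-maximal toxic concentration.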
# Staphylococcus aureus [20] = assay: Bactericidal activity against methicillin-resistant Staphylococcus aureus ATCC BAA 1707 assessed as as reduction in bacterial load by measuring reduction in colony forming units at 50 uM preincubated for 1 min followed by subculturing and further incubated for over night by time-kill kinetic assay; format: functional; how it was run: as §1
# [21] = test system: Staphylococcus epidermidis; assay: Antibacterial activity against methicillin-resistant Staphylococcus epidermidis ATCC 35984 after 16 to 18 hrs by CLSI protocol based broth microdilution assay; format: functional
# Acinetobacter baumannii [22] = assay: Bactericidal activity against multidrug-resistant Acinetobacter baumannii ATCC 1794 assessed as as reduction in bacterial load by measuring reduction in colony forming units at 50 uM preincubated for 5 min followed by subculturing and further incubated for over night by time-kill kinetic assay; format: functional; how it was run: as §1
# Escherichia coli = assay: Antibacterial activity against Escherichia coli clinical isolate UAEC-1 after 16 to 18 hrs by CLSI protocol based broth microdilution assay; format: functional
# [23] = test system: Staphylococcus epidermidis; assay: Bactericidal activity against methicillin-resistant Staphylococcus epidermidis ATCC 35984 at 50 uM after 5 to 10 mins by time-kill kinetic assay relative to control; format: functional; how it was run: as §1
# Staphylococcus aureus [24] = assay: Bactericidal activity against methicillin-resistant Staphylococcus aureus ATCC BAA 1707 assessed as as reduction in bacterial load by measuring reduction in colony forming units at 50 uM preincubated for 3 min followed by subculturing and further incubated for over night by time-kill kinetic assay; format: functional; how it was run: as §1
# Staphylococcus aureus [25] = assay: Bactericidal activity against methicillin-resistant Staphylococcus aureus ATCC BAA 1707 assessed as as reduction in bacterial load by measuring reduction in colony forming units at 20 uM preincubated for 10min followed by subculturing and further incubated for over night by time-kill kinetic assay; format: functional; how it was run: as §1
# Cryptococcus neoformans [26] = assay: Fungicidal activity against Cryptococcus neoformans ATCC 66031 at 50 uM after 5 to 10 mins by time-kill kinetic assay relative to control; format: functional
# How it was run: (§6)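 C. neoformans ATCC 66031 was streaked on YPD agar for two days at 37 °C, and single colonies were grown overnight in YPD at 37 °C, 250 rpm. Overnight cultures were diluted in fresh YPD with compound in DMSO at 50 μM final, or DMSO alone, and kept at 37 °C, 250 rpm. Aliquots were diluted and plated on YPD agar, and colonies counted after 1–2 days at 37 °C. Triplicate; CFU per mL.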
# Staphylococcus aureus [27] = assay: Bactericidal activity against methicillin-resistant Staphylococcus aureus ATCC BAA 1707 assessed as as reduction in bacterial load by measuring reduction in colony forming units at 5 uM preincubated for 5 min followed by subculturing and further incubated for over night by time-kill kinetic assay; format: functional; how it was run: as §1
# [28] = Cytotoxicity against human HEK293 cells after 48 hrs by MTT assay; format: cell-based; how it was run: as §5
# Acinetobacter baumannii [29] = assay: Bactericidal activity against multidrug-resistant Acinetobacter baumannii ATCC 1794 assessed as as reduction in bacterial load by measuring reduction in colony forming units at 50 uM preincubated for 10 min followed by subculturing and further incubated for over night by time-kill kinetic assay; format: functional; how it was run: as §1
# Staphylococcus aureus [30] = assay: as §2, with “111” for “18”; format: functional, organism-based; how it was run: as §3
# Cryptococcus neoformans [31] = assay: Fungicidal activity against Cryptococcus neoformans ATCC 66031 assessed as as reduction in bacterial load by measuring reduction in colony forming units at 50 uM preincubated for 5 to 10 min followed by subculturing and further incubated for 1 or 2 days by time-kill kinetic assay; format: functional; how it was run: as §6
# Enterococcus faecium [32] = assay: Bactericidal activity vancomycin-resistant Enterococcus faecium ATCC 700221 at 50 uM after 5 to 10 mins by time-kill kinetic assay relative to control; format: functional; how it was run: as §1
smiles,measurement,setting,value
CCCCCCCCCCCCCCCCn1cc[n+](-c2ccccc2)c1C,Activity,Staphylococcus aureus [1],100%
same,Activity,Staphylococcus aureus [2],>3 log10CFU/ml
same,Activity,Staphylococcus aureus [3],>99%
same,Activity,Staphylococcus aureus [4],90%
same,Activity,Staphylococcus aureus [5],99.9%
same,Activity,Acinetobacter baumannii [6],99.9%
same,Activity,Acinetobacter baumannii [7],>99.9999%
same,Activity,Staphylococcus aureus [8],>6 log10CFU/ml
same,Activity,Enterococcus faecium [9],6 log10CFU/ml
same,Activity,Staphylococcus aureus [10],>99%
same,Activity,Staphylococcus aureus [11],99.99%
same,Activity,Staphylococcus aureus [12],1 log10CFU/ml
same,MIC,Staphylococcus aureus [13],1.56 µM
same,MIC,Enterococcus faecium [14],3.13 µM
same,Activity,Staphylococcus aureus [15],99.99%
same,Activity,Staphylococcus aureus [16],3 log10CFU/ml
same,MIC,Acinetobacter baumannii [17],12.5 µM
same,Activity,Staphylococcus aureus [18],99.99%
same,Activity,[19],6 log10CFU/ml
same,MIC,Klebsiella pneumoniae,6.25 µM
same,Activity,HEK293,100%
same,Activity,Staphylococcus aureus [20],4 log10CFU/ml
same,MIC,[21],1.17 µM
same,Activity,Acinetobacter baumannii [22],3 log10CFU/ml
same,MIC,Escherichia coli,6.25 µM
same,Activity,[23],99.9999%
same,Activity,Staphylococcus aureus [24],4 log10CFU/ml
same,Activity,Staphylococcus aureus [25],4 log10CFU/ml
same,Activity,Cryptococcus neoformans [26],100%
same,Activity,Staphylococcus aureus [27],<1 log10CFU/ml
same,CC50 at 48 h,[28],< 1560 nM
same,Activity,Acinetobacter baumannii [29],>6 log10CFU/ml
same,Activity,Staphylococcus aureus [30],Active
same,Activity,Cryptococcus neoformans [31],7 log10CFU/ml
same,Activity,Enterococcus faecium [32],99.9999%
CCCCCCCCCCCCCCCC[n+]1ccn(Cc2ccccc2)c1C.[I-],Activity,HEK293,100%
same,CC50 at 48 h,[28],2410 nM
CCCCCCCCCCCCCCCC[N+](C)(C)Cc1ccccc1.[Cl-] [CETALKONIUM CHLORIDE],Activity,Staphylococcus aureus [1],100%
same,Activity,Staphylococcus aureus [2],>3 log10CFU/ml
same,Activity,Staphylococcus aureus [3],>99%
same,Activity,Staphylococcus aureus [8],>6 log10CFU/ml
same,Activity,Staphylococcus aureus [10],>99%
same,Activity,Staphylococcus aureus [11],99.99%
same,Activity,Staphylococcus aureus [18],99.99%
same,Activity,HEK293,100%
same,Activity,Staphylococcus aureus [20],4 log10CFU/ml
same,Activity,Staphylococcus aureus [24],4 log10CFU/ml
same,CC50 at 48 h,[28],6840 nM
same,Activity,Staphylococcus aureus [30],Active
